Assay results from ChEMBL document CHEMBL3779787, “Amorfrutin C Induces Apoptosis and Inhibits Proliferation in Colon Cancer Cells through Targeting Mitochondria” (J Nat Prod, 2016).
Active and inactive are the calls of the source. The rule behind the calls is not given here.

Key:
[1] = system: HT-29; assay: Induction of apoptosis in human HT-29 cells assessed as mitochondrial membrane depolarization after 5 mins by JC-1 dye-based fluorescence assay; type: functional, cell-based
How it was run: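 HT-29 (40 000 cells/well) treated with concentration series for 5 min at 37 °C, then JC-1 added for a further 10 min and washed. Red (560/590 nm) to green (485/520 nm) fluorescence ratio taken as ΔΨm; variable-slope fit for IC50; means ± SD, n = 4.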

[2] = system: HT-29; assay: Induction of apoptosis in human HT-29 cells after 24 hrs by annexin V-FLUOS/propidium iodide staining-based flow cytometry; type: functional, cell-based
[3] = Antiproliferative activity against human PC3 cells assessed as cellular DNA content after 72 hrs by CyQUANT NF fluorescence assay relative to control; type: functional, PC-3
How it was run: (§1)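 Cells seeded at 750 (HT-29), 250 (PC-3) or 900 (T84, MCF7) cells/well, treated next day with concentration series for 72 h (HT-29, PC-3) or 96 h (T84, MCF7). Relative cell number from cellular DNA content by fluorescent DNA-binding dye. Variable-slope fit; efficiency = maximal inhibition (100% − Bottom) vs untreated; IC50 relative to the compound's own maximal efficiency.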

[4] = system: MCF7; assay: Antiproliferative activity against human MCF7 cells assessed as cellular DNA content after 96 hrs by CyQUANT NF fluorescence assay; type: functional, cell-based; settings: MCF7, 96 h; how it was run: as §1
[5] = system: HT-29; assay: Antiproliferative activity against human HT-29 cells assessed as cellular DNA content after 72 hrs by CyQUANT NF fluorescence assay; type: functional, cell-based; settings: HT-29, 72 h; how it was run: as §1
[6] = system: HT-29; assay: Antiproliferative activity against human HT-29 cells assessed as cellular DNA content after 72 hrs by CyQUANT NF fluorescence assay relative to control; type: functional; how it was run: as §1
[7] = system: T84; assay: Antiproliferative activity against human T84 cells assessed as cellular DNA content after 96 hrs by CyQUANT NF fluorescence assay; type: functional, cell-based; settings: T84, 96 h; how it was run: as §1
[8] = system: T84; assay: Antiproliferative activity against human T84 cells assessed as cellular DNA content after 96 hrs by CyQUANT NF fluorescence assay relative to control; type: functional; how it was run: as §1
[9] = Antiproliferative activity against human PC3 cells assessed as cellular DNA content after 72 hrs by CyQUANT NF fluorescence assay; type: functional, cell-based; settings: PC-3, 72 h; how it was run: as §1
[10] = system: MCF7; assay: Antiproliferative activity against human MCF7 cells assessed as cellular DNA content after 96 hrs by CyQUANT NF fluorescence assay relative to control; type: functional; how it was run: as §1
[11] = system: HT-29; assay: Increase in mitochondrial oxygen consumption in human HT-29 cells measured for 20 to 60 mins by time-resolved fluorescence assay; type: functional, cell-based
How it was run: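 Oxygen-sensitive MitoXpress-Xtra probe in phenol red-free DMEM/F-12 on HT-29 seeded 80 000/well the day before; 10 min at 37 °C, compounds added, wells sealed with mineral oil. Time-resolved fluorescence at 37 °C, 90 s intervals for 150 min, background subtracted. Lifetime slope from 20 to 60 min taken relative to untreated cells; means ± SEM, n = 8.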

[12] = system: HT-29; assay: Increase in extracellular acidification rate in human HT-29 cells measured for 20 to 150 mins by time-resolved fluorescence assay relative to control; type: functional

SMILES | Activity [1] | Activity [2] | Efficacy [3] [%] | IC50 [4] [nM] | IC50 [5] [nM] | Efficacy [6] [%] | IC50 [7] [nM] | Efficacy [8] [%] | IC50 [9] [nM] | Efficacy [10] [%] | Activity [11] | fold change (FC) [12]
COc1c(CC=C(C)C)c(CCc2ccccc2)c(C(=O)O)c(OC)c1CC=C(C)C | Active | Active |  |  |  |  |  |  |  |  |  | 
O=c1[nH]cc(F)c(=O)[nH]1 [FLUOROURACIL] |  |  | 80 | 900 | 5300 | 68 | 6200 | 76 | 4900 | 80 |  | 
CCc1c2c(nc3ccc(OC(=O)N4CCC(N5CCCCC5)CC4)cc13)-c1cc3c(c(=O)n1C2)COC(=O)[C@]3(O)CC [IRINOTECAN] |  |  | 76 | 900 | 1900 | 71 | 1200 | 82 | 800 | 82 |  | 
COc1cc(CCc2ccccc2)c(C(=O)O)c(O)c1C/C=C(\C)CCC=C(C)C |  |  | 95 | 33000 | 20000 | 98 | 13000 | 99 | 32000 | 94 |  | 
N#CC(C#N)=NNc1cccc(Cl)c1 [CARBONYL CYANIDE M-CHLOROPHENYLHYDRAZONE] |  |  |  |  |  |  |  |  |  |  | Active | 3
CCCCCCC1C(=O)O[C@H](C)[C@H](NC(=O)c2cccc(NC=O)c2O)C(=O)O[C@@H](C)[C@@H]1OC(=O)CC(C)C (stereo not given in full) |  |  |  |  |  |  |  |  |  |  | Active | 7
COc1cc([C@@H]2c3cc4c(cc3[C@@H](O[C@@H]3O[C@@H]5CO[C@@H](C)O[C@H]5[C@H](O)[C@H]3O)[C@H]3COC(=O)[C@H]23)OCO4)cc(OC)c1O [ETOPOSIDE] |  |  | 84 | 800 | 2200 | 97 | 3000 | 90 | 1100 | 78 |  | 
COC(=O)c1c(O)c(CC=C(C)C)c(OC)c(CC=C(C)C)c1CCc1ccccc1 | Active | Active |  |  |  |  |  |  |  |  |  | 
